Assay results from ChEMBL document CHEMBL1781970, “Synthesis and antiproliferative evaluation of 23-hydroxybetulinic acid derivatives” (Eur J Med Chem, 2011).

Key:
Format in all cases: functional, cell-based
[1] = system: HeLa; test: Antiproliferative activity against human HeLa cells after 72 hrs by MTT assay
In short: (§1)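 Cells grown in RPMI 1640 with 10% FBS and 1% penicillin-streptomycin at 37 °C, 5% CO2, then seeded overnight in 96-well plates. Test compounds were dissolved in DMSO (doxorubicin control in PBS) and given at various concentrations for 72 h at 37 °C. MTT (5 mg/mL in PBS) was added for 4 h and OD read at 570 nm. IC50 was taken from dose-response curves; mean ± SD, ≥3 independent experiments.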

[2] = system: MCF7; test: Antiproliferative activity against human MCF7 cells after 72 hrs by MTT assay; details: MCF7, 72 h; in short: as §1
[3] = system: HepG2; test: Antiproliferative activity against human HepG2 cells after 72 hrs by MTT assay; details: HepG2, 72 h; in short: as §1
[4] = system: B16; test: Antiproliferative activity against mouse B16 cells after 72 hrs by MTT assay; details: B16, 72 h; in short: as §1
[5] = system: A-375; test: Antiproliferative activity against human A375 cells after 72 hrs by MTT assay; details: A-375, 72 h; in short: as §1

SMILES	IC50 [1] [µM]	IC50 [2] [µM]	IC50 [3] [µM]	IC50 [4] [µM]	IC50 [5] [µM]
C=C(C)[C@@H]1CC[C@]2(C(=O)N[C@@H](CCSC)C(=O)N[C@@H](CCSC)C(=O)O)CC[C@]3(C)[C@H](CC[C@@H]4[C@@]5(C)CC[C@H](O)[C@@](C)(CO)[C@@H]5CC[C@]43C)[C@@H]12	> 100	84.7	> 100	65.1	89.3
C=C(C)[C@@H]1CC[C@]2(C(=O)OCCN3CCOCC3)CC[C@]3(C)[C@H](CC[C@@H]4[C@@]5(C)CC[C@H](O)[C@@](C)(CO)[C@@H]5CC[C@]43C)[C@@H]12	> 100	34.3	59.2	45.9	34.2
C=C(C)[C@@H]1CC[C@]2(C(=O)N3CCC[C@H]3C(=O)O)CC[C@]3(C)[C@H](CC[C@@H]4[C@@]5(C)CC[C@H](O)[C@@](C)(CO)[C@@H]5CC[C@]43C)[C@@H]12	95.6	> 100	72.2	87.3	> 100
C=C(CO)[C@@H]1CC[C@]2(C(=O)OCC3CCCO3)CC[C@]3(C)[C@H](CC[C@@H]4[C@@]5(C)CC[C@H](O)[C@@](C)(CO)[C@@H]5CC[C@]43C)[C@@H]12 (stereo not given in full)	79.4	76.3	81.2	64.3	70.4
C=C(C)[C@@H]1CC[C@]2(C(=O)NCC(=O)N3CCC[C@H]3C(=O)O)CC[C@]3(C)[C@H](CC[C@@H]4[C@@]5(C)CC[C@H](O)[C@@](C)(CO)[C@@H]5CC[C@]43C)[C@@H]12	> 100	> 100	> 100	> 100	> 100
C=C(C)[C@@H]1CC[C@]2(C(=O)N3CCC[C@H]3C(=O)N[C@@H](CCSC)C(=O)O)CC[C@]3(C)[C@H](CC[C@@H]4[C@@]5(C)CC[C@H](O)[C@@](C)(CO)[C@@H]5CC[C@]43C)[C@@H]12	81.1	41.3	91.7	76.5	66.5
C=C(C)[C@@H]1CC[C@]2(C(=O)NCC(=O)N[C@@H](Cc3c[nH]c4ccccc34)C(=O)O)CC[C@]3(C)[C@H](CC[C@@H]4[C@@]5(C)CC[C@H](O)[C@@](C)(CO)[C@@H]5CC[C@]43C)[C@@H]12	> 100	> 100	> 100	> 100	> 100
C=C(C)[C@@H]1CC[C@]2(C(=O)NCCNC(=O)CCC(=O)O)CC[C@]3(C)[C@H](CC[C@@H]4[C@@]5(C)CC[C@H](OC(C)=O)[C@@](C)(COC(C)=O)[C@@H]5CC[C@]43C)[C@@H]12	72.9	51	76.1	82.6	59.5
C=C(C)[C@@H]1CC[C@]2(C(=O)O)CC[C@]3(C)[C@H](CC[C@@H]4[C@@]5(C)CC[C@H](O)[C@@](C)(CO)[C@@H]5CC[C@]43C)[C@@H]12	46.2	46.6	41.4	18.7	42

The remaining compounds from weak to strong by IC50 [1], led by results:

IC50 [1] [µM]	IC50 [2] [µM]	IC50 [3] [µM]	IC50 [4] [µM]	IC50 [5] [µM]	SMILES
69.2	> 100	66.3	> 100	> 100	C=C(C)[C@@H]1CC[C@]2(C(=O)N3CCCCC3)CC[C@]3(C)[C@H](CC[C@@H]4[C@@]5(C)CC[C@H](OC(C)=O)[C@@](C)(COC(C)=O)[C@@H]5CC[C@]43C)[C@@H]12
66.5	16.6	68.6	43.7	17.9	C=C(C)[C@@H]1CC[C@]2(C(=O)N3CCCCC3)CC[C@]3(C)[C@H](CC[C@@H]4[C@@]5(C)CC[C@H](O)[C@@](C)(CO)[C@@H]5CC[C@]43C)[C@@H]12
66.3	> 100	46.8	44.4	> 100	C=C(C)[C@@H]1CC[C@]2(C(=O)NCC(=O)N[C@@H](Cc3c[nH]c4ccccc34)C(=O)OC)CC[C@]3(C)[C@H](CC[C@@H]4[C@@]5(C)CC[C@H](O)[C@@](C)(CO)[C@@H]5CC[C@]43C)[C@@H]12
59	17.7	59.8	60.4	17.2	C=CCN(CC=C)C(=O)[C@]12CC[C@@H](C(=C)C)[C@@H]1[C@H]1CC[C@@H]3[C@@]4(C)CC[C@H](O)[C@@](C)(CO)[C@@H]4CC[C@@]3(C)[C@]1(C)CC2
46.3	17.7	48.3	66.9	30.6	C=C(C)[C@@H]1CC[C@]2(C(=O)NCCCCn3nnc(-c4ccccn4)n3)CC[C@]3(C)[C@H](CC[C@@H]4[C@@]5(C)CC[C@H](O)[C@@](C)(CO)[C@@H]5CC[C@]43C)[C@@H]12
44.4	36	38	19.1	55.7	C=C(C)[C@@H]1CC[C@]2(C(=O)OC/C=C/CO)CC[C@]3(C)[C@H](CC[C@@H]4[C@@]5(C)CC[C@H](O)[C@@](C)(CO)[C@@H]5CC[C@]43C)[C@@H]12
44.4	66.1	23.1	20.4	26.8	C=C(C)[C@@H]1CC[C@]2(C(=O)N[C@@H](CCSC)C(=O)N[C@@H](CCSC)C(=O)OC)CC[C@]3(C)[C@H](CC[C@@H]4[C@@]5(C)CC[C@H](O)[C@@](C)(CO)[C@@H]5CC[C@]43C)[C@@H]12
41.3	19.8	40.5	20.7	30.1	C=C(C)[C@@H]1CC[C@]2(C(=O)N3CCC[C@H]3C(=O)N[C@@H](CCSC)C(=O)OC)CC[C@]3(C)[C@H](CC[C@@H]4[C@@]5(C)CC[C@H](O)[C@@](C)(CO)[C@@H]5CC[C@]43C)[C@@H]12
